Experimental data from different studies.
Each line is one published result; the experiments were not run side by side.
SLCO1B1: Solute carrier organic anion transporter family member 1B1 (SLCO1B1, Homo sapiens, UniProt Q9Y6L6)
PGR: Progesterone receptor (PGR, Homo sapiens, UniProt P06401)
CHRM1: Muscarinic acetylcholine receptor M1 (CHRM1, Homo sapiens, UniProt P11229)

The IC50 of `CCOC(=O)c1cncn1[C@H](C)c1ccccc1` is reported as > 100 µM (SLCO1B1; transporter uptake, inhibitor, fluorescence; CHO; 30 min, pH 7.4).
`COC1CCN(CCC(C#N)(c2ccccc2)c2ccccc2)CC1` gave an IC50 of > 100 µM (Potassium voltage-gated channel subfamily A member 3 (Kcna3, Mus musculus, UniProt P16390); ion current, inhibitor, patch clamp).
The IC50 of `Cc1nnc2n1-c1ccc(Cl)cc1C(c1ccccc1)=NC2` is reported as > 100 µM (Cytochrome P450 1A2 (CYP1A2, Homo sapiens, UniProt P05177); enzyme activity, inhibitor, fluorescence).
For `CC(C)(C)[C@H](NC(=O)C(F)(F)F)C(=O)N1C[C@H]2[C@@H]([C@H]1C(=O)N[C@H](C#N)C[C@@H]1CCNC1=O)C2(C)C`, the Ki was 22.6 µM (Cytochrome P450 3A4 (CYP3A4, Homo sapiens, UniProt P08684); enzyme activity, inhibitor; human, liver microsomes).
With `C[C@]12CC[C@H]3[C@@H](CCC4=CC(=O)CC[C@@H]43)[C@@H]1CC[C@@H]2O` the IC50 was 0.0678 µM (PGR; ligand displacement).
The IC50 of `CC(C)(C)[C@H](NC(=O)C(F)(F)F)C(=O)N1C[C@H]2[C@@H]([C@H]1C(=O)N[C@H](C#N)C[C@@H]1CCNC1=O)C2(C)C` is reported as > 10 µM (Papain (Carica papaya, UniProt P00784); enzyme activity, inhibitor).
`CCN1C[C@]2(COC)[C@H](O)C[C@H](OC)[C@@]34[C@@H]5C[C@@]6(O)[C@H](OC(=O)c7ccccc7)[C@@H]5[C@@](OC(C)=O)([C@@H]([C@H](OC)[C@H]23)[C@@H]14)[C@@H](O)[C@@H]6OC` has an IC50 of > 100 µM (SLCO1B1; transporter uptake, inhibitor, fluorescence; CHO; 30 min, pH 7.4).
The IC50 of `C[C@]12CC[C@H]3[C@@H](CCC4=CC(=O)CC[C@@]43C)[C@@H]1CC[C@@H]2O` is reported as > 0.5 µM (PGR; ligand displacement).
For `C[C@]1(O)CC[C@H]2[C@@H]3CCC4=CC(=O)CCC4=C3CC[C@@]21C`, the EC50 was 0.0008 µM (PGR; reporter gene, agonist).
For `CCCCCCCNCCCc1ccc([N+](=O)[O-])cc1`, the Ki was 1.9 µM (CHRM1; ligand displacement, radioligand).
With `Clc1cccc(N2CCNCC2)c1Cl` the Ki was 25.1 µM (CHRM1; ligand displacement, radioligand; cell membranes).
